# What was measured:
# Enterococcus faecalis = experiment: In vitro minimum inhibitory concentration (MIC) against Enterococcus faecalis UC9217; format: functional
# In short: (§1)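 MIC determined by standard broth microdilution, defined as the lowest drug concentration (µg/mL) inhibiting visible growth.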
# Staphylococcus aureus [1] = experiment: In vitro minimum inhibitory concentration (MIC) against Staphylococcus aureus UC9213; format: functional; in short: as §1
# Escherichia coli = experiment: In vitro minimum inhibitory concentration (MIC) against Escherichia coli UC6674; format: functional; in short: as §1
# Moraxella catarrhalis = experiment: In vitro minimum inhibitory concentration (MIC) against Moraxella catarrhalis UC30610; format: functional; in short: as §1
# Streptococcus pneumoniae = experiment: In vitro minimum inhibitory concentration (MIC) against Streptococcus pneumoniae UC9912; format: functional; in short: as §1
# Staphylococcus aureus [2] = experiment: In vitro minimum inhibitory concentration (MIC) against Staphylococcus aureus UC12673; format: functional; in short: as §1
# Haemophilus influenzae = experiment: In vitro minimum inhibitory concentration (MIC) against Haemophilus influenzae UC30063; format: functional; in short: as §1
# [3] = test system: Staphylococcus epidermidis; experiment: In vitro minimum inhibitory concentration (MIC) against Staphylococcus epidermidis UC12084; format: functional; in short: as §1
# Mus musculus = experiment: In Vivo effective dose required for antibacterial activity in a systemic mouse infection model (SMIM) upon peroral administration against Staphylococcus aureus UC9213; format: functional; details: po
# In short: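 Compound was given orally at 1 and 5 h after infection. Deaths were monitored for at least 6 days, and ED50 (dose curing 50% of mice) was calculated by probit analysis.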
# Rattus norvegicus = species: Rattus norvegicus; experiment: Compound was evaluated for metabolic stability via In vitro Rat 5E6 cell at 50 uM concentration; format: functional
# [4] = Tmax value in Male Sprague-Dawley Rat at dose 25 (mg/kg po) [tmax (h)]; format: ADME, organism-based; details: in vivo
# In short: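 Male Sprague-Dawley rats dosed intravenously or orally. Intact compound measured in plasma by HPLC-UV after protein-precipitation sample preparation. Half-life reported as harmonic mean apparent terminal disposition half-life. Bioavailability is absolute oral bioavailability. Some comparator values are archival data.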
SMILES,MIC (Enterococcus faecalis) [µg/mL],MIC (Staphylococcus aureus [1]) [µg/mL],MIC (Escherichia coli) [µg/mL],MIC (Moraxella catarrhalis) [µg/mL],MIC (Streptococcus pneumoniae) [µg/mL],MIC (Staphylococcus aureus [2]) [µg/mL],MIC (Haemophilus influenzae) [µg/mL],MIC [3] [µg/mL],ED50 (Mus musculus) [mg/kg],Remaining at 40 min (Rattus norvegicus) [%],Tmax [4] [min]
CC(=O)NC[C@H]1CC(c2ccc(-n3ccnc3)c(F)c2)=NO1,4,2,> 16,16,1,2,> 16,1,–,–,–
CC(=O)NC[C@@H]1CC(c2ccc(C3=CCN(C(=O)CO)CC3)cc2)=NO1,> 16,> 16,> 16,> 16,> 16,> 16,> 16,> 16,–,–,–
CC(=O)NCC1CC(c2ccc(C3=CCN(C(=O)CO)CC3)cc2)=NO1 (racemic),8,4,> 16,> 16,2,4,> 16,4,–,–,–
CC(=O)NC[C@H]1CC(c2cc(F)c(N3CCN(C(=O)CO)CC3)c(F)c2)=NO1,2,2,> 16,8,0.5,1,16,0.5,5,–,–
CC(=O)NC[C@H]1CC(c2cc(F)c(-n3ccnc3)c(F)c2)=NO1,8,8,> 16,> 16,2,4,> 16,2,–,–,–
CC(=O)NC[C@@H]1CC(c2ccc(N3CCN(C(=O)CO)CC3)c(F)c2)=NO1,> 16,> 16,> 16,> 16,> 16,> 16,> 16,> 16,–,–,–
CC(=O)NC[C@H]1CN(c2ccc(N3CCOCC3)c(F)c2)C(=O)O1 [LINEZOLID],–,–,> 32,8,–,–,16,1,–,97,18.6
CC(=O)NCC1CC(c2ccc(C3=CCN(C(C)=O)CC3)cc2)=NO1 (stereo not drawn),8,8,> 16,> 16,2,8,> 16,4,–,–,–
CC(=O)NC[C@H]1CC(c2ccc(-c3ccncc3)cc2)=NO1,2,1,> 16,8,0.25,2,16,0.5,–,–,–
CC(=O)NC[C@H]1CC(c2ccc(-n3cccc3)c(F)c2)=NO1,4,2,> 16,16,0.5,2,> 16,0.5,–,–,–
CC(=O)NC[C@@H]1CC(c2cc(F)c(N3CCOCC3)c(F)c2)=NO1,> 16,> 16,> 16,> 16,> 16,> 16,> 16,> 16,–,–,–
COC(=O)N1CC=C(c2ccc(C3=NOC(CNC(C)=O)C3)cc2)CC1 (stereo not drawn),16,16,> 16,> 16,4,16,> 16,8,–,–,–
CC(=O)NC[C@H]1CC(c2cc(F)c(N3CCNCC3)c(F)c2)=NO1,4,4,> 16,8,0.25,4,8,0.5,–,–,–
CC(=O)NC[C@H]1CC(c2ccc(N3CCCC3)c(F)c2)=NO1,8,4,> 16,> 16,2,4,> 16,4,–,–,–
CC(=O)NC[C@H]1CC(c2ccc(-n3cccn3)c(F)c2)=NO1,16,16,> 16,> 16,4,16,> 16,4,–,–,–
CC(=O)NC[C@H]1CC(c2ccc(C3=CCN(C(=O)CO)CC3)cc2)=NO1,4,2,> 16,8,0.5,2,> 16,1,6,–,–

# — ChEMBL document CHEMBL1144880, “Identification of phenylisoxazolines as novel and viable antibacterial agents active against Gram-positive pathogens” (J Med Chem, 2003)
